Measurements as given in ChEMBL document CHEMBL1130411, “The practical synthesis of a methylenebisphosphonate analogue of benzamide adenine dinucleotide: inhibition of human inosine monophosphate dehydrogenase (type I and II)” (J Med Chem, 1997).
Each block holds one molecule with its values, some of them ahead of it.

Columns and labels:
K562 [1] = assay: Inhibition of growth in human erythroleukemia K-562 cells (% of untreated control); format: functional
Procedure, shortened: (§1)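 K562 cells in RPMI 1640 with 10% heat-inactivated calf serum, glutamine, penicillin/streptomycin; seeded at 5 × 10³ per mL, compound (with or without 30 µM guanosine) added at start. After 5 days, MTT added, 3 h at 37 °C; formazan dissolved in acidified 2-propanol, absorbance 550 nm. Triplicate points; IC50 for 50% growth inhibition averaged over four experiments.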

K562 [2] = assay: Differentiation of K-562 cells at 7.5 uM with coadministration of guanosine; format: functional, Homo sapiens
Procedure, shortened: (§2)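 Human erythroleukemia K562 cells grown in RPMI 1640 with 10% heat-inactivated calf serum, glutamine and penicillin/streptomycin; incubated 5 days with compound, with or without 30 µM guanosine. Hemoglobin expression read by benzidine staining (0.1% benzidine in 0.25% H2O2, equal volume, 5 min, room temperature); 300-400 cells counted for % benzidine-positive. Duplicates; average of three experiments.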

K562 [3] = assay: Differentiation of K-562 cells at 15 uM with coadministration of guanosine; format: functional, Homo sapiens; procedure, shortened: as §2
K562 [4] = assay: Differentiation of K-562 cells at 7.5 uM with out coadministration of guanosine; format: functional, Homo sapiens; procedure, shortened: as §2
K562 [5] = assay: Differentiation of K-562 cells at 15 uM with out coadministration of guanosine; format: functional, Homo sapiens; procedure, shortened: as §2
K562 [6] = assay: Differentiation of K-562 cells at 60 uM with coadministration of guanosine; format: functional, Homo sapiens; procedure, shortened: as §2
K562 [7] = assay: Differentiation of K-562 cells at 60 uM with out coadministration of guanosine; format: functional, Homo sapiens; procedure, shortened: as §2
K562 [8] = assay: Tested for inhibition of growth in human erythroleukemia K-562 cells.; format: functional, cell-based; procedure, shortened: as §1
K562 [9] = assay: Differentiation of K-562 cells at 120 uM with out coadministration of guanosine; format: functional, Homo sapiens; procedure, shortened: as §2
K562 [10] = assay: Differentiation of K-562 cells at 120 uM with coadministration of guanosine; format: functional, Homo sapiens; procedure, shortened: as §2
K562 [11] = assay: Differentiation of K-562 cells at 30 uM with coadministration of guanosine; format: functional, Homo sapiens; procedure, shortened: as §2
K562 [12] = assay: Differentiation of K-562 cells at 30 uM with out coadministration of guanosine; format: functional, Homo sapiens; procedure, shortened: as §2
K562 [13] = assay: Differentiation of K-562 cells at 19 uM with coadministration of guanosine; format: functional, Homo sapiens; procedure, shortened: as §2
K562 [14] = assay: Differentiation of K-562 cells at 19 uM with out coadministration of guanosine; format: functional, Homo sapiens; procedure, shortened: as §2
K562 [15] = assay: Differentiation of K-562 cells at 3.8 uM with out coadministration of guanosine; format: functional, Homo sapiens; procedure, shortened: as §2
K562 [16] = assay: Differentiation of K-562 cells at 3.8 uM with coadministration of guanosine; format: functional, Homo sapiens; procedure, shortened: as §2

Structure (SMILES): NC(=O)c1csc([C@H]2O[C@@H](COP(=O)(O)OP(=O)(O)OC[C@H]3O[C@@H](n4cnc5c(N)ncnc54)[C@H](O)[C@@H]3O)[C@H](O)[C@@H]2O)n1
Growth inhibition (% of untreated control) (K562 [1]): 80% | Benzidine positive cells (K562 [2]): 15% | Benzidine positive cells (K562 [3]): 30% | Benzidine positive cells (K562 [4]): 50% | Benzidine positive cells (K562 [5]): 70%

IC50 (K562 [8]): 60 µM
Structure (SMILES): NC(=O)c1cccc([C@@H]2O[C@H](COP(=O)(O)CP(=O)(O)OC[C@@H]3O[C@H](n4cnc5c(N)ncnc54)[C@@H](O)[C@H]3O)[C@@H](O)[C@H]2O)c1
Growth inhibition (% of untreated control) (K562 [1]): 90% | Benzidine positive cells (K562 [6]): 15% | Benzidine positive cells (K562 [7]): 45% | Benzidine positive cells (K562 [9]): 75% | Benzidine positive cells (K562 [10]): 17%

Structure (SMILES): NC(=O)c1csc([C@@H]2O[C@H](COP(=O)(O)CP(=O)(O)OC[C@@H]3O[C@H](n4cnc5c(N)ncnc54)[C@@H](O)[C@H]3O)[C@@H](O)[C@H]2O)n1
Benzidine positive cells (K562 [11]): 30% | Growth inhibition (% of untreated control) (K562 [1]): 90% | Benzidine positive cells (K562 [12]): 85% | Benzidine positive cells (K562 [3]): 23% | Benzidine positive cells (K562 [5]): 34%

Structure (SMILES): NC(=O)c1csc([C@@H]2O[C@H](CO)[C@@H](O)[C@H]2O)n1 [TIAZOFURIN]
Growth inhibition (% of untreated control) (K562 [1]): 90% | Benzidine positive cells (K562 [13]): 40% | Benzidine positive cells (K562 [14]): 80% | Benzidine positive cells (K562 [15]): 36% | Benzidine positive cells (K562 [16]): 12%
